Experimental data published in ChEMBL document CHEMBL1828575, “Design, synthesis and antiproliferative activities of biarylolefins based on polyhydroxylated and carbohydrate scaffolds” (Eur J Med Chem, 2011).

How the values were obtained:
Assay type in all cases: functional
PC-3 = test: Cytotoxicity against human PC3 cells assessed as cellular growth at 10 uM after 48 hrs by SRB assay
How it was run: (§1)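 NCI-60 panel lines grown in RPMI 1640 with 5% FBS and 2 mM L-glutamine. Plated at 5000–40,000 cells/well and preincubated 24 h at 37 °C, 5% CO₂, with time-zero plates fixed in TCA. Compounds, dissolved in DMSO and diluted in medium, were applied for 48 h. Cells were TCA-fixed (10% final for adherent, 16% for suspension) and stained with 0.4% SRB in 1% acetic acid. Dye was solubilised in 10 mM Tris base and read at 515 nm; growth was expressed as a percentage of untreated control.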

SW-620 = test: Antitumor activity against human SW620 cells after 48 hrs by SRB assay; details: SW-620, 48 h
How it was run: (§2)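 NCI60 panel cells grown in RPMI 1640 with 5% FBS and 2 mM L-glutamine, plated at 5000–40,000 cells/well and preincubated 24 h at 37 °C, 5% CO₂. Compound was added from DMSO at five concentrations, 10-fold or 1/2 log dilutions, then incubated 48 h.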

LOX IMVI [1] = test: Antitumor activity against human LOXIMVI cells after 48 hrs by SRB assay
How it was run: (§3)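 NCI60 panel in RPMI 1640 with 5% FBS and 2 mM L-glutamine. Cells were plated at 5000–40,000/well by doubling time, held 24 h, then time-zero plates were TCA-fixed. Five concentrations (10-fold or half-log dilutions of DMSO stocks) were applied for 48 h at 37 °C, 5% CO2. Cells were fixed with cold TCA (10% final adherent, 16% suspension) and stained with 0.4% SRB. Bound dye was dissolved in 10 mM Tris and read at 515 nm. GI50, TGI and LC50 were calculated per line.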

SN12C = test: Cytotoxicity against human SN12C cells assessed as cellular growth at 10 uM after 48 hrs by SRB assay; how it was run: as §1
NCI-H226 = test: Antitumor activity against human NCI-H226 cells after 48 hrs by SRB assay; details: NCI-H226, 48 h; how it was run: as §3
LOX IMVI [2] = test: Cytotoxicity against human LOXIMVI cells assessed as cellular growth at 10 uM after 48 hrs by SRB assay
How it was run: (§4)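 NCI60 single-dose screen of cells in RPMI 1640 with 5% FBS and 2 mM L-glutamine, preincubated 24 h at 37 °C, 5% CO₂. Cells were then exposed 48 h to compound added from DMSO stock. TCA-fixed, stained with 0.4% SRB in 1% acetic acid, dye solubilised in 10 mM Tris base and read at 515 nm. Growth is given as percent of untreated control.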

SK-OV-3 [3] = test: Cytotoxicity against human SKOV3 cells assessed as cellular growth at 10 uM after 48 hrs by SRB assay; how it was run: as §1
SR = test: Antitumor activity against human SR cells after 48 hrs by SRB assay; how it was run: as §2
SK-OV-3 [4] = test: Antitumor activity against human SKOV3 cells after 48 hrs by SRB assay; details: SK-OV-3, 48 h; how it was run: as §2
OVCAR-8 = test: Cytotoxicity against human OVCAR8 cells assessed as cellular growth at 10 uM after 48 hrs by SRB assay; how it was run: as §1
UACC-62 = test: Cytotoxicity against human UACC62 cells assessed as cellular growth at 10 uM after 48 hrs by SRB assay; how it was run: as §1
OVCAR-4 = test: Antitumor activity against human OVCAR4 cells after 48 hrs by SRB assay; details: OVCAR-4, 48 h; how it was run: as §3
Malme-3M = test: Antitumor activity against human MALME-3M cells after 48 hrs by SRB assay; how it was run: as §3
SK-MEL-5 = test: Antitumor activity against human SK-MEL-5 cells after 48 hrs by SRB assay; details: SK-MEL-5, 48 h; how it was run: as §2
UACC-257 = test: Antitumor activity against human UACC257 cells after 48 hrs by SRB assay; details: UACC-257, 48 h; how it was run: as §2
HOP-62 = test: Cytotoxicity against human HOP62 cells assessed as cellular growth at 10 uM after 48 hrs by SRB assay; how it was run: as §4
SF-295 = test: Antitumor activity against human SF295 cells after 48 hrs by SRB assay; details: SF-295, 48 h; how it was run: as §3
TK-10 = test: Antitumor activity against human TK10 cells after 48 hrs by SRB assay; details: TK-10, 48 h; how it was run: as §2
HCC 2998 = test: Antitumor activity against human HCC2998 cells after 48 hrs by SRB assay; details: HCC 2998, 48 h; how it was run: as §3
RXF 393 = test: Antitumor activity against human RXF393 cells after 48 hrs by SRB assay; details: RXF 393, 48 h; how it was run: as §3
MDA-MB-435 = test: Antitumor activity against human MDA-MB-435 cells after 48 hrs by SRB assay; details: MDA-MB-435, 48 h; how it was run: as §3
[5] = read-out: LC50 (the source's name)
[6] = read-out: pLC50 (the source's name) (converted)

`COc1ccc(/C(=C2\O[C@@H]([C@H]3COC(C)(C)O3)[C@H]3OC(C)(C)O[C@@H]23)c2cc(OC)c(OC)c(OC)c2)cc1O` was tested, and the Activity (PC-3) was 29.4%, the GI50 (SW-620; read-out: GI50) was 7.28 µM and the CC50 (SW-620; [5]) was > 100 µM. For the same compound, the TGI (SW-620; read-out: TGI) was > 100 µM, the GI50 (SW-620; read-out: pGI50 (converted)) was 7.24 µM and the CC50 (SW-620; [6]) was > 100 µM. The TGI (SW-620; read-out: pTGI) was > 100 µM, the GI50 (LOX IMVI [1]) was 3.39 µM and the TGI (LOX IMVI [1]) was 19.8 µM. The CC50 (LOX IMVI [1]; [5]) was > 100 µM, the Activity (SN12C) was 84.5% and the GI50 (NCI-H226; read-out: GI50) was 64.7 µM. For the same compound, the CC50 (NCI-H226; [5]) was > 100 µM, the TGI (NCI-H226; read-out: TGI) was > 100 µM and the GI50 (NCI-H226; read-out: pGI50 (converted)) was 64.6 µM. The CC50 (NCI-H226; [6]) was > 100 µM, the TGI (NCI-H226; read-out: pTGI (converted)) was > 100 µM and the Activity (LOX IMVI [2]) was 47.56%. For the same compound, the Activity (SK-OV-3 [3]) was 90.14%, the GI50 (SR; read-out: GI50) was 6.1 µM and the CC50 (SR; [5]) was > 100 µM. For the same compound, the TGI (SR; read-out: TGI) was > 100 µM, the GI50 (SR; read-out: pGI50 (converted)) was 6.17 µM and the CC50 (SR; [6]) was > 100 µM. The TGI (SR; read-out: pTGI) was > 100 µM, the GI50 (SK-OV-3 [4]; read-out: GI50) was 12.6 µM and the CC50 (SK-OV-3 [4]; [5]) was > 100 µM. For the same compound, the TGI (SK-OV-3 [4]; read-out: TGI) was 91.7 µM, the GI50 (SK-OV-3 [4]; read-out: pGI50 (converted)) was 12.6 µM and the CC50 (SK-OV-3 [4]; [6]) was > 100 µM. For the same compound, the TGI (SK-OV-3 [4]; read-out: pTGI (converted)) was 91.2 µM, the Activity (OVCAR-8) was 96.09% and the Activity (UACC-62) was 82.85%. The GI50 (OVCAR-4; read-out: GI50) was 37.5 µM, the CC50 (OVCAR-4; [5]) was > 100 µM and the TGI (OVCAR-4; read-out: TGI) was > 100 µM. For the same compound, the GI50 (OVCAR-4; read-out: pGI50 (converted)) was 37.2 µM, the CC50 (OVCAR-4; [6]) was > 100 µM and the TGI (OVCAR-4; read-out: pTGI (converted)) was > 100 µM. The GI50 (Malme-3M) was 2.07 µM, the LC50 (concentration killing 50% of cells present at time zero) (Malme-3M) was > 100 µM and the TGI (Malme-3M) was 5.59 µM. For the same compound, the GI50 (SK-MEL-5) was 4.07 µM, the LC50 (SK-MEL-5) was 51.4 µM and the TGI (SK-MEL-5) was 15.4 µM. For the same compound, the GI50 (UACC-257; read-out: GI50) was 39.4 µM, the CC50 (UACC-257; [5]) was > 100 µM and the TGI (UACC-257; read-out: TGI) was > 100 µM. The GI50 (UACC-257; read-out: pGI50 (converted)) was 39.8 µM, the CC50 (UACC-257; [6]) was > 100 µM and the TGI (UACC-257; read-out: pTGI (converted)) was > 100 µM. For the same compound, the Activity (HOP-62) was 91.26%, the CC50 (SF-295; [5]) was > 100 µM and the TGI (SF-295; read-out: TGI) was 43.8 µM. The GI50 (SF-295; read-out: pGI50 (converted)) was 18.6 µM, the CC50 (SF-295; [6]) was > 100 µM and the TGI (SF-295; read-out: pTGI (converted)) was 43.7 µM. For the same compound, the GI50 (TK-10; read-out: GI50) was 3.66 µM, the CC50 (TK-10; [5]) was > 100 µM and the TGI (TK-10; read-out: TGI) was 86.3 µM. The GI50 (TK-10; read-out: pGI50 (converted)) was 36.3 µM, the CC50 (TK-10; [6]) was > 100 µM and the TGI (TK-10; read-out: pTGI (converted)) was 87.1 µM. For the same compound, the GI50 (HCC 2998; read-out: GI50) was 31.1 µM, the CC50 (HCC 2998; [5]) was > 100 µM and the TGI (HCC 2998; read-out: TGI) was 80.4 µM. For the same compound, the GI50 (HCC 2998; read-out: pGI50 (converted)) was 30.9 µM, the CC50 (HCC 2998; [6]) was > 100 µM and the TGI (HCC 2998; read-out: pTGI (converted)) was 81.3 µM. It also gave a GI50 (RXF 393) of 2.54 µM, a TGI (RXF 393) of 5.99 µM and a CC50 (RXF 393; [5]) of 32.6 µM. For the same compound, the GI50 (MDA-MB-435) was 3.61 µM, the TGI (MDA-MB-435) was 17.5 µM and the CC50 (MDA-MB-435; [5]) was > 100 µM.
